# Bioassay records deposited in PubChem BioAssay by several laboratories.
# Most compounds without a hit are left out; they make up all but 3.1% or so of the library.
# NadD inh: NadD (S. aureus) enzyme inhibition | AID 602399 | 0.78% of 360,000 active | inhibition, % at 20 µM | purified NadD enzyme, colorimetric absorbance read-out; in the data active = inhibition above about 26%
# HCV core dimer: blocks dimerization of HCV core protein; TR-FRET GST/Flag-core106 dimerization, 1536-well; inhibition, % at 5 µM; 0.33% of 300,000 active; AID 1899;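 active = inhibition above the mean of all tested compounds plus 3 SD, set per screening campaign, cut at about 45% in these data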
#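 Test system: GST/Flag-tagged HCV core106 proteins; Medium: KF-containing HEPES buffer, pH 7.45, DTT, CHAPS, BSA; Times: compound-protein-antibody incubation 4 h at 22.5 °C; Detection: TR-FRET 671 and 617 nm emission; Benchmarks: wells lacking GST-core106 and wells with excess unlabelled core106.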
# PP5 primary: blocks human protein phosphatase 5 activity | purified PP5c, OMFP substrate fluorescence | AID 1987 | inhibition, % at 6.7 µM | 0.18% of 320,000 active | P53041;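 active = inhibition above the campaign's mean inhibition across all tested compounds plus 3 SD, cut at about 9.5% in these data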
# Fh CTSL1 inh: counter-screen for PFM18AAP inhibitors: inhibitors of F. hepatica cathepsin L1; 0.49% of 300,000 active; inhibition, % at 5.96 µM; AID 1906; recombinant F. hepatica cathepsin L1, Z-Leu-Arg-MCA fluorescence;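 active = inhibition above the mean of all tested compounds plus 3 SD, set per screening campaign, cut at about 17% in these data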
# Myeloid diff MLP: myeloid differentiation induction; ER-HoxA9 myeloid progenitors, lysozyme-GFP differentiation, flow cytometry; calls only at 10 µM; 1% of 360,000 active;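 active = normalized GFP-positive differentiation at or above the plate's own cutoff, the solvent-only control mean plus 3 SD; inconclusive = no clear call, values can overlap the other calls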;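 note: cells exposed to compound for four days before flow analysis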
# PP1 counter: counter-screen for PP5 inhibitors: inhibitors of human PP1-alpha | P62136 | purified PP1alpha, OMFP fluorescence | inhibition, % at 6.7 µM | 0.9% of 320,000 active | AID 2235;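 active = inhibition above the mean inhibition of all tested compounds plus 3 SD, computed separately for each screening campaign, cut at about 15% in these data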
# Target sequence (P62136 whole entry, looked up): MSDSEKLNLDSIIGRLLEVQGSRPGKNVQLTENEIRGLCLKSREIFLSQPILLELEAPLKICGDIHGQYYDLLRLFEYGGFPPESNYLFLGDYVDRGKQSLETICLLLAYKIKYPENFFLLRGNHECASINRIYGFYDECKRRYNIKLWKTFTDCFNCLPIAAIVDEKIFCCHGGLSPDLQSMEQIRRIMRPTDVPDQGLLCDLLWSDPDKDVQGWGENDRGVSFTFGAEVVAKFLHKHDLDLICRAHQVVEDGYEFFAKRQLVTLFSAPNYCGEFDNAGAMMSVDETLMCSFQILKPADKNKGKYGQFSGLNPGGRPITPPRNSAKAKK
# Numbers stand for hits; n = inactive; u = inconclusive; x = no result given; + = active, no number.
SMILES,NadD inh,HCV core dimer,PP5 primary,Fh CTSL1 inh,Myeloid diff MLP,PP1 counter
CC(C)=NOc1cc(NC(=O)CCl)cc([N+](=O)[O-])c1,n,n,n,79,n,n
Cc1cc(C)c(S(=O)(=O)/N=C2/C=C(SCC(=O)O)C(=O)c3ccccc32)cc1C,48.2,x,x,x,n,x
O=C(Nc1cccc(C(=O)N2CCOCC2)c1)c1ccccc1Cl,n,n,n,n,n,n
Cc1ccc(CNc2ccc3c(c2)OCO3)cc1,n,n,n,n,+,n
COCCn1c(N)c(Sc2ccc(Cl)cc2)c(=O)[nH]c1=O,n,n,n,n,n,n
CC[N+](CC)(CC)CC(=O)Nc1c(C)cccc1C,n,n,n,21.2,n,n
Cc1ccc(NC(=O)CN(C)C(=O)COC(=O)c2ccc(NC(=O)CC#N)cc2)cc1,n,x,x,x,n,x
CCCCOc1ccc(C(=O)NCC(=O)NC(C)CCc2ccccc2)cc1 (centres undefined),n,x,x,x,+,x
CCCn1cc(S(=O)(=O)c2ccc(F)cc2)c(=O)c2cc(OCC)ccc21,n,n,n,n,+,n
Cc1cc(C(=O)COC(=O)c2ccc3c(c2)NC(=O)CS3)c(C)n1CCc1ccc(Cl)cc1,n,48,n,n,n,n
COc1cc(N=Nc2cccc(S(N)(=O)=O)c2)c2ccccc2c1N,n,n,n,n,+,n
Cc1ccc(C)c(OCCCC(=O)O)c1,n,n,n,17,n,n
COc1cc(Br)cc(/C=N/NC(=O)Cc2ccc(C(F)(F)F)cc2[N+](=O)[O-])c1O,39,n,n,n,n,n
O=C(Nc1ccccc1)C1=C(O)CC(c2ccoc2)CC1=Nc1ccccc1 (centres undefined),n,n,n,22,n,n
Cn1c(C(=O)O)c(C=O)c2ccccc21,n,n,n,n,n,n
O=C(CCS(=O)(=O)c1ccccc1)NCc1ccccc1,n,n,n,31,n,n
O=C(N/N=C/C=C\c1ccccc1[N+](=O)[O-])c1cccs1,n,n,n,n,n,n
Cc1ccc(CO/N=C\Cc2snc(Sc3ncc(C(F)(F)F)cc3Cl)c2C#N)cc1,n,n,n,n,+,n
CC(=O)n1cc(/C=N/NC(=O)c2ccccc2O)c2ccccc21,n,n,n,n,n,n
O=C1C(O)CC2c3ccccc3CC3(CCCC3)N12 (centres undefined),n,n,n,n,+,n
Cc1c(NC(=O)c2cc(C3CC3)on2)c(=O)n(-c2ccccc2)n1C,n,n,n,42.0,n,n
COc1ccc(CCNC(=O)CN(c2ccc(OC)c(OC)c2)S(=O)(=O)c2ccccc2)cc1OC,n,n,n,n,n,n
N=C1c2ccccc2CN1c1ccc(S(=O)(=O)N2CCCCC2)cc1,n,n,n,n,+,n
C=CCn1cc(/C=C/c2cc[n+](C)cc2)c2ccccc21,n,n,n,n,u,n
CCOC(=O)CC1(C)c2nc(NC(C)=O)sc2Cc2sc(NC(C)=O)nc21,n,x,x,x,n,x
SMILES,NadD inh,HCV core dimer,PP5 primary,Fh CTSL1 inh,Myeloid diff MLP,PP1 counter
C[C@H](CO)N1C[C@H](C)[C@@H](CN(C)S(=O)(=O)c2ccc(F)cc2)Oc2c(NC(=O)c3ccncc3)cccc2C1=O,n,x,x,x,n,x
O=C(/C=C/c1ccco1)NCc1ccccn1,n,n,n,17,n,n
CC(C)Oc1ccc(C(=O)O)cc1,n,n,n,n,n,n
Cc1cccc(N=Nc2c(O)[nH]c3ccc(Br)cc23)c1,n,n,n,n,n,n
CNC(=O)/C(C#N)=C/c1c(N2CCCCCC2)nc2ccccn2c1=O,n,n,n,n,+,n
COc1cccc(C(C(=O)NCc2ccccc2)N2CCN(CCN3CCOCC3)CC2)c1OC (centres undefined),x,x,x,x,n,x
COCCn1c(=N)c(C(=O)NCc2ccco2)cc2c(=O)n3ccccc3nc21,n,n,n,n,n,n
CSc1cccc(NC(=O)NNC(=O)C2CCN(S(=O)(=O)N(C)C)CC2)c1,n,n,n,n,n,n
CN1/C(=C/C(=S)NC(=O)C2(C)CC2(Cl)Cl)C(C)(C)c2ccccc21 (centres undefined),n,n,n,n,n,n
CN(C)c1ccc(C=Nc2ccc(N(C)C)cc2)cc1,n,n,n,n,n,n
O=C(NCc1ccc2c(c1)OCO2)C1CCCN(S(=O)(=O)c2cccc3cccnc23)C1 (centres undefined),n,n,n,n,+,n
CC(C)CCn1nnnc1CN1CCN(C(c2ccccc2)c2ccccc2)CC1,n,n,n,n,+,n
C#CCOCCOCCOCCNc1nc(N2CCOCC2)nc(N2CCN(C(=O)CCCCCCCCCCNC(=O)[C@H](CO)n3cc(CCCSC)nn3)CC2)n1,n,n,n,n,n,n
CCC(C)[C@H]1CNC(=O)C(=O)N1CCCCC1CCCCC1 (some centres undefined),n,x,x,x,n,x
Cc1onc(-c2ccccc2)c1C(=O)NCC(=O)Nc1cc(Cl)ccc1Cl,n,x,x,x,n,x
COc1ccccc1/C=c1\sc2nc(-c3ccco3)nn2c1=O,n,57,n,n,n,n
c1coc(-c2nnc(-c3ccco3)nn2)c1,n,n,n,22.7,x,n
COc1ccccc1Nc1cc2cc(Br)ccc2c(=O)[nH]1,n,n,n,47.4,+,n
CCOc1ccc(NS(=O)(=O)c2ccc(OCC)c3ncccc23)cc1,n,n,n,n,+,n
O=C(N/N=C/c1ccc(-c2ccccc2[N+](=O)[O-])o1)c1cncc(Br)c1,n,n,n,n,n,n
CC(=O)C1=C(C)NC(SCC(=O)c2ccc(Cl)c(Cl)c2)=C(C#N)C1c1ccco1 (centres undefined),n,n,n,n,+,n
COC(=O)c1c(NC(=O)c2ccc(OC(C)C)cc2)sc2c1CC(C)(C)NC2(C)C,n,n,n,n,+,n
COc1ccc2[nH]cc(C(=O)CN3CC(C)CC(C)C3)c2c1 (centres undefined),n,n,n,n,n,n
O=C1NC(=S)S/C1=C/c1ccc(OC(=O)c2ccco2)cc1,n,n,n,n,+,n
O=C(CSc1ncccc1C(=O)O)Nc1ccc2c(c1)OCCO2,n,n,n,n,n,n
SMILES,NadD inh,HCV core dimer,PP5 primary,Fh CTSL1 inh,Myeloid diff MLP,PP1 counter
CCN(CC)C(=O)CSC1=N/C(=C/c2ccco2)C(=O)N1c1ccc(OC)c(Cl)c1,n,51,n,n,n,n
Cc1c(C(=O)N2CCCCCC2)c(S(=O)(=O)Nc2ccc(F)cc2)c(C)n1C,n,n,n,n,n,n
CC(C)OC(=O)N(C)C[C@@H]1OCc2cnnn2CCCC(=O)N([C@H](C)CO)C[C@H]1C,n,x,x,x,n,x
O=C1CCCC2=C1C(c1ccc(O)c(Br)c1)C1=C(CCCC1=O)N2c1ccccc1,n,n,n,n,+,n
C#CCOCCOCCOCCNc1nc(N2CCN(C(=O)C([C@@H](C)O)n3cc([C@@H](N)CCCCN)nn3)CC2)nc(N2CCN(C(=O)[C@H](CCC(=O)O)n3cc([C@@H](N)[C@H](C)CC)nn3)CC2)n1 (some centres undefined),n,x,x,x,+,x
O=[N+]([O-])c1ccc(N=Nc2ccc(O)c3ccccc23)cc1,n,x,x,x,+,x
